Measured values as given in ChEMBL document CHEMBL1142075, “Two-year assessment of entecavir resistance in Lamivudine-refractory hepatitis B virus patients reveals different clinical outcomes depending on the resistance substitutions present” (Antimicrob Agents Chemother, 2007).

Legend:
Hepatitis B virus [1] = experiment: Inhibition of HBV replication with RT A200V substitution from Lamivudine refractory patient transfected into HepG2 cells; type: functional, organism-based
How it was run: (§1)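 HepG2 cells bulk-transfected with full-length HBV phenotyping plasmids cloned from patient isolates, then seeded into wells with compound titration. DMSO vehicle controls and cloned lab wild-type HBV run in parallel each experiment. At 5 days posttransfection, released virions stripped with Nonidet P-40, captured from medium with anti-HBV core antibody, and extracellular replicated virus quantitated. EC50 = concentration giving 50% inhibition.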

Hepatitis B virus [2] = experiment: Inhibition of HBV replication with RT L80I substitution and L180M, M204I background from Lamivudine refractory patient transfected into HepG2 cells; type: functional, organism-based; how it was run: as §1
Hepatitis B virus [3] = experiment: Inhibition of HBV replication with RT V224A substitution and V173L, L180M, M204V background from Lamivudine refractory patient transfected into HepG2 cells; type: functional; how it was run: as §1
Hepatitis B virus [4] = experiment: Inhibition of HBV replication with RT G295S substitution and L80I, M204I background from Lamivudine refractory patient transfected into HepG2 cells; type: functional; how it was run: as §1
Hepatitis B virus [5] = experiment: Inhibition of HBV replication with RT A200V substitution and M204I background from Lamivudine refractory patient transfected into HepG2 cells; type: functional, organism-based; how it was run: as §1
Hepatitis B virus [6] = experiment: Inhibition of HBV replication with RT S78T substitution from Lamivudine refractory patient transfected into HepG2 cells; type: functional, organism-based; how it was run: as §1
Hepatitis B virus [7] = experiment: Inhibition of HBV replication with RT D263G substitution from Lamivudine refractory patient transfected into HepG2 cells; type: functional, organism-based; how it was run: as §1
Hepatitis B virus [8] = experiment: Inhibition of HBV replication with RT M309L substitution from Lamivudine refractory patient transfected into HepG2 cells; type: functional, organism-based; how it was run: as §1
Hepatitis B virus [9] = experiment: Inhibition of HBV replication with RT L229W substitution and L180M, M204V background from Lamivudine refractory patient transfected into HepG2 cells; type: functional, organism-based; how it was run: as §1
Hepatitis B virus [10] = experiment: Inhibition of HBV replication with RT Q267Stop substitution and L180M, M204V background from Lamivudine refractory patient transfected into HepG2 cells; type: functional; how it was run: as §1
Hepatitis B virus [11] = experiment: Inhibition of HBV replication with RT I53F substitution and V173F, L180M, M204V background from Lamivudine refractory patient transfected into HepG2 cells; type: functional, organism-based; how it was run: as §1
Hepatitis B virus [12] = experiment: Inhibition of HBV replication with RT L80V substitution and L180M, M204V background from Lamivudine refractory patient transfected into HepG2 cells; type: functional, organism-based; how it was run: as §1
Hepatitis B virus [13] = experiment: Inhibition of HBV replication with RT A200V substitution and L180M, M204I background from Lamivudine refractory patient transfected into HepG2 cells; type: functional, organism-based; how it was run: as §1
Hepatitis B virus [14] = experiment: Inhibition of HBV replication with RT A181T substitution and V173L, L180M, M204V background from Lamivudine refractory patient transfected into HepG2 cells
Hepatitis B virus [15] = experiment: Inhibition of HBV replication with RT L228P substitution and M204I background from Lamivudine refractory patient transfected into HepG2 cells; type: functional; how it was run: as §1
Hepatitis B virus [16] = experiment: Inhibition of HBV replication with RT V27A substitution and L180M, M204V background from Lamivudine refractory patient transfected into HepG2 cells; type: functional; how it was run: as §1
Hepatitis B virus [17] = experiment: Inhibition of HBV replication with RT K168E substitution and M204I background from Lamivudine refractory patient transfected into HepG2 cells; type: functional; how it was run: as §1
Hepatitis B virus [18] = experiment: Inhibition of HBV replication with RT C188S substitution and L80I, L180T, M204V background from Lamivudine refractory patient transfected into HepG2 cells; type: functional, organism-based; how it was run: as §1

## C=C1[C@H](CO)[C@@H](O)C[C@@H]1n1cnc2c(=O)[nH]c(N)nc21.O [ENTECAVIR]
Hepatitis B virus [1]
  EC50: 7.6 nM
Hepatitis B virus [2]
  EC50: 45.3 nM
Hepatitis B virus [3]
  Inhibition: <10%
Hepatitis B virus [4]
  Inhibition: <10%
Hepatitis B virus [5]
  EC50: 33 nM
Hepatitis B virus [6]
  EC50: 2.4 nM
Hepatitis B virus [7]
  EC50: 5.8 nM
Hepatitis B virus [8]
  EC50: 4 nM
Hepatitis B virus [9]
  EC50: 32.9 nM
Hepatitis B virus [10]
  Inhibition: <10%
Hepatitis B virus [11]
  EC50: 22.3 nM
Hepatitis B virus [12]
  EC50: 11 nM
Hepatitis B virus [13]
  EC50: 10.2 nM
Hepatitis B virus [14]
  EC50: 14.2 nM
Hepatitis B virus [15]
  Inhibition: <10%
Hepatitis B virus [16]
  Inhibition: <10%
Hepatitis B virus [17]
  Inhibition: <10%
Hepatitis B virus [18]
  EC50: 31.2 nM
